Experimental data from ChEMBL document CHEMBL4152213, “Synthesis and biological evaluation of 2,5-disubstituted furan derivatives as P-glycoprotein inhibitors for Doxorubicin resistance in MCF-7/ADR cell” (Eur J Med Chem, 2018).
pEC50: −log10 of the molar value.

Legend:
Type in all cases: cell-based
[1] = Inhibition of P-gp in human MCF7/ADR cells assessed as cell viability after 48 hrs by MTT assay; details: NCI/ADR-RES
Outline: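 MTT assay in MCF-7/ADR cells: cells incubated 48 h with or without compounds, then 5 mg/mL MTT added for 3–4 h at 37 °C, 5% CO2. Formazan dissolved in EtOH/DMSO (1:1), OD at 570 and 650 nm. Data are the mean of three independent determinations of triplicate samples.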

Homo sapiens [2] = organism: Homo sapiens; experiment: Inhibition of P-gp in human MCF7/ADR cells assessed as increase in intracellular accumulation of doxorubicin at 20 uM after 2 days by fluorescence assay relative to doxorubicin alone
Outline: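 MCF-7/ADR cells exposed to compounds at 20 μM for 2 days, with Doxorubicin 50 μM added on the second day. Cells trypsinized, washed twice in ice-cold PBS pH 7.4, kept on ice under 1 h, then cellular Doxorubicin fluorescence measured by flow cytometry. Doxorubicin-only cells set as 100% and untreated autofluorescence as 0%. Expressed as fold accumulation; three independent determinations in triplicate.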

NCI/ADR-RES = experiment: Cytotoxicity against human MCF7/ADR cells at 100 uM after 24 to 48 hrs by MTT assay relative to control
Outline: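 MCF-7/ADR cells (RPMI 1640, 10% FBS, 37 °C, 5% CO2) exposed to compounds alone at 100 μM without Doxorubicin for 24 and 48 h. Viability by MTT: 5 mg/mL MTT, 3–4 h at 37 °C, formazan dissolved in EtOH/DMSO 1:1, OD at 570 and 650 nm. Cytotoxicity taken relative to untreated control.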

Homo sapiens [3] = organism: Homo sapiens; experiment: Inhibition of P-gp in human MCF7/ADR cells assessed as assessed as potentiation of doxorubicin-induced antiproliferative activity by measuring doxorubicin antiproliferative activity at 20 uM after 2 days by MTT assay; parameters: scale not given: the % may be the effect or the level left
Outline: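 MCF-7/ADR cells plated at 10,000/well, then treated the next day. Compounds at 20 μM plus Doxorubicin 5 μM for 2 days, washed twice, then Doxorubicin alone for 1 day. Read-out by MTT: 0.5 mg/mL, 1 h at 37 °C, DMSO, absorbance 570/630 nm. Growth inhibition given as % of untreated control. Eight wells per treatment; three independent determinations in triplicate.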

Structure (SMILES): COc1ccc(-c2ccc(C(=O)N3CCc4cc(OC)c(OC)cc4C3)o2)cc1
- pEC50 [1]: 6.05
- fold change (FC) (Homo sapiens [2]): 9.2
- Activity (NCI/ADR-RES): < 15%
- Activity (Homo sapiens [3]): 97.8%

Structure (SMILES): COc1cc2c(cc1OC)CN(C(=O)c1ccc(-c3ccccc3Cl)o1)CC2
- pEC50 [1]: 5.09

Structure (SMILES): O=C(c1ccc(-c2ccc([N+](=O)[O-])cc2)o1)N1CCCc2ccccc21
- pEC50 [1]: 4.81

Structure (SMILES): O=C(c1ccc(-c2ccc(Cl)cc2)o1)N1CCCc2ccccc21
- pEC50 [1]: 5.08

Structure (SMILES): COc1cc2c(cc1OC)CN(C(=O)c1ccc(-c3ccc(Br)cc3)o1)CC2
- pEC50 [1]: 5.36
- fold change (FC) (Homo sapiens [2]): 5
- Activity (NCI/ADR-RES): < 15%
- Activity (Homo sapiens [3]): 79.8%

Structure (SMILES): O=C(c1ccc(-c2ccc(Br)cc2)o1)N1CCCc2ccccc21
- pEC50 [1]: 5.04

Structure (SMILES): O=C(c1ccc(-c2cccc(Cl)c2)o1)N1CCc2ccccc2C1
- pEC50 [1]: 4.74

Structure (SMILES): COc1cc2c(cc1OC)CN(C(=O)c1ccc(-c3ccccc3[N+](=O)[O-])o1)CC2
- pEC50 [1]: 4.86

Structure (SMILES): COc1cc2c(cc1OC)CN(C(=O)c1ccc(-c3ccc(C)cc3)o1)CC2
- pEC50 [1]: 5.28

Structure (SMILES): O=C(c1ccc(-c2ccc(Cl)cc2)o1)N1CCc2ccccc2C1
- pEC50 [1]: 5.17

Structure (SMILES): O=C(c1ccc(-c2c(F)cccc2F)o1)N1CCc2ccccc2C1
- pEC50 [1]: 4.81

Structure (SMILES): COc1ccc(-c2ccc(C(=O)N3CCc4ccccc4C3)o2)cc1
- pEC50 [1]: 5.26

Structure (SMILES): O=C(c1ccc(-c2ccccc2F)o1)N1CCc2ccccc2C1
- pEC50 [1]: 4.83

Structure (SMILES): COc1cc2c(cc1OC)CN(C(=O)c1ccc(-c3ccc([N+](=O)[O-])cc3)o1)CC2
- pEC50 [1]: 5.03

Structure (SMILES): COc1cc2c(cc1OC)CN(C(=O)c1ccc(-c3ccccc3)o1)CC2
- pEC50 [1]: 5.17

Structure (SMILES): O=C(c1ccc(-c2ccc(F)cc2F)o1)N1CCCc2ccccc21
- pEC50 [1]: 4.76

Structure (SMILES): Cc1ccc(-c2ccc(C(=O)N3CCc4ccccc4C3)o2)cc1
- pEC50 [1]: 5.09

Structure (SMILES): O=C(c1ccc(-c2ccc(F)cc2F)o1)N1CCc2ccccc2C1
- pEC50 [1]: 4.90

Structure (SMILES): COc1cc2c(cc1OC)CN(C(=O)c1ccc(-c3ccc(F)cc3F)o1)CC2
- pEC50 [1]: 4.98

Structure (SMILES): O=C(c1ccc(-c2ccccc2F)o1)N1CCCc2ccccc21
- pEC50 [1]: 4.75

Structure (SMILES): COc1cc2c(cc1OC)CN(C(=O)c1ccc(-c3cccc(F)c3)o1)CC2
- pEC50 [1]: 4.75

Structure (SMILES): O=C(c1ccc(-c2ccc(F)cc2)o1)N1CCCc2ccccc21
- pEC50 [1]: 4.88

Structure (SMILES): O=C(c1ccc(-c2ccccc2[N+](=O)[O-])o1)N1CCCc2ccccc21
- pEC50 [1]: 4.71

Structure (SMILES): Cc1ccc(-c2ccc(C(=O)N3CCCc4ccccc43)o2)cc1
- pEC50 [1]: 5.04

Structure (SMILES): O=C(c1ccc(-c2c(F)cccc2F)o1)N1CCCc2ccccc21
- pEC50 [1]: 4.71

Structure (SMILES): O=C(c1ccc(-c2ccccc2Cl)o1)N1CCc2ccccc2C1
- pEC50 [1]: 4.99

Structure (SMILES): O=C(c1ccc(-c2ccccc2)o1)N1CCc2ccccc2C1
- pEC50 [1]: 5.08

Structure (SMILES): COc1ccc(CCN(C)CCCC(C#N)(c2ccc(OC)c(OC)c2)C(C)C)cc1OC (configuration not stated) [VERAPAMIL]
- pEC50 [1]: 4.69
- fold change (FC) (Homo sapiens [2]): 3.6
- Activity (Homo sapiens [3]): 52.5%

Structure (SMILES): COc1cc2c(cc1OC)CN(C(=O)c1ccc(-c3c(F)cccc3F)o1)CC2
- pEC50 [1]: 4.89

Structure (SMILES): COc1cc2c(cc1OC)CN(C(=O)c1ccc(-c3ccc(Cl)cc3)o1)CC2
- pEC50 [1]: 5.49
- fold change (FC) (Homo sapiens [2]): 6.8
- Activity (NCI/ADR-RES): < 15%
- Activity (Homo sapiens [3]): 89.6%

Structure (SMILES): O=C(c1ccc(-c2ccccc2[N+](=O)[O-])o1)N1CCc2ccccc2C1
- pEC50 [1]: 4.82

Structure (SMILES): COc1cc2c(cc1OC)CN(C(=O)c1ccc(-c3cccc([N+](=O)[O-])c3)o1)CC2
- pEC50 [1]: 4.79

Structure (SMILES): COc1cc2c(cc1OC)CN(C(=O)c1ccc(-c3ccc(F)cc3)o1)CC2
- pEC50 [1]: 5.07

Structure (SMILES): COc1ccc(-c2ccc(C(=O)N3CCCc4ccccc43)o2)cc1
- pEC50 [1]: 5.17

Structure (SMILES): COc1cc2c(cc1OC)CN(C(=O)c1ccc(-c3cccc(Cl)c3)o1)CC2
- pEC50 [1]: 4.83

Structure (SMILES): O=C(c1ccc(-c2ccccc2Cl)o1)N1CCCc2ccccc21
- pEC50 [1]: 4.86

Structure (SMILES): O=C(c1ccc(-c2cccc([N+](=O)[O-])c2)o1)N1CCCc2ccccc21
- pEC50 [1]: 4.54

Structure (SMILES): COc1cc2c(cc1OC)CN(C(=O)c1ccc(-c3ccccc3F)o1)CC2
- pEC50 [1]: 4.96

Structure (SMILES): O=C(c1ccc(-c2cccc(F)c2)o1)N1CCCc2ccccc21
- pEC50 [1]: 4.56

Structure (SMILES): O=C(c1ccc(-c2cccc(F)c2)o1)N1CCc2ccccc2C1
- pEC50 [1]: 4.69

Structure (SMILES): O=C(c1ccc(-c2ccc(Br)cc2)o1)N1CCc2ccccc2C1
- pEC50 [1]: 5.11

Structure (SMILES): O=C(c1ccc(-c2ccccc2)o1)N1CCCc2ccccc21
- pEC50 [1]: 4.96

Structure (SMILES): O=C(c1ccc(-c2ccc(F)cc2)o1)N1CCc2ccccc2C1
- pEC50 [1]: 4.98

Structure (SMILES): O=C(c1ccc(-c2cccc(Cl)c2)o1)N1CCCc2ccccc21
- pEC50 [1]: 4.76

Structure (SMILES): O=C(c1ccc(-c2ccc([N+](=O)[O-])cc2)o1)N1CCc2ccccc2C1
- pEC50 [1]: 4.90

Structure (SMILES): O=C(c1ccc(-c2cccc([N+](=O)[O-])c2)o1)N1CCc2ccccc2C1
- pEC50 [1]: 4.69
